High-throughput results deposited in PubChem by Johns Hopkins Ion Channel Center.
Compounds with a hit are over-represented: about 3.5% of the library has one in this group of screens.
MrgX1 antag – antagonists of human MrgX1 receptor | MRGX1-HEK293 calcium flux, Fluo-4, BAM8-22 antagonism; stronger effect = lower value | B-score at 10 µM | actives 1.3% (n = 310,000) | AID 588676;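 active means calcium-response B-score plate-corrected more than 3 library SD below zero, starting fluorescence within 5 deviations, no agonist response on first addition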;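 further: peak minus trough fluorescence over baseline after final BAM8-22 challenge near maximal dose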
Target sequence (Q96LB2 whole entry, looked up): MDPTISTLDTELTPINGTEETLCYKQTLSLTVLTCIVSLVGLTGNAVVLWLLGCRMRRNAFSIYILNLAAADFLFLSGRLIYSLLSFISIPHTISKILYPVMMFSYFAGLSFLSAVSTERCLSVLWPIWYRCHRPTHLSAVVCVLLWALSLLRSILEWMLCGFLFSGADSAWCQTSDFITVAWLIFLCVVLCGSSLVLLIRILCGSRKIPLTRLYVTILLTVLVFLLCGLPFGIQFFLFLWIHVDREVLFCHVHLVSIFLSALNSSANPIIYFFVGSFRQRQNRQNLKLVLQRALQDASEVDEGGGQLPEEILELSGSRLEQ
RGS4 inh – inhibitors of human RGS4 | HEK293 M3R/RGS4 inducible, Fluo-4 calcium flux; stronger effect = higher value; triggered by carbachol at its EC20 | B-score at 10 µM | actives 0.45% (n = 310,000) | P49798;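 active means B-score, a plate-corrected calcium signal, over three deviations above library mean, with baseline fluorescence within five deviations of library mean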;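 further: RGS4 expression induced by doxycycline in cells with stable M3 receptor; B-score is computed from the integrated fluorescence ratio over baseline after carbachol; higher B-score means a larger calcium signal and so more RGS4 inhibition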
Target sequence (P49798 whole entry, looked up): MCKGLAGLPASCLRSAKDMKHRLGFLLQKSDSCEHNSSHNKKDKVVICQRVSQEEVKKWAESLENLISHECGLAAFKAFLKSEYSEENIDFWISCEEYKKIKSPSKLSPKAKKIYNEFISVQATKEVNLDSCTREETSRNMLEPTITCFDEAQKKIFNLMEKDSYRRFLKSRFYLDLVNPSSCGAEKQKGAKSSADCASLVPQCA
RGS4 act – RGS4 potentiation or activation; HEK293 M3R/inducible RGS4, carbachol calcium flux Fluo4; stronger effect = lower value; B-score at 10 µM; actives 0.92% (n = 310,000); AID 463111;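 active means B-score of the integrated calcium signal more than 4 SD below the library mean, with starting fluorescence not abnormally high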;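 further: negative B-score means reduced calcium response which marks RGS4 activation or potentiation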
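System: HEK293 FlpIn-TREx cells, stable M3R, doxycycline-inducible RGS4. Timing: overnight RGS4 induction, 30 min dye load 37 °C, 20 min compound RT. Also added: carbachol, ECmax concentration. Measured by: Fluo4 fluorescence kinetic imaging of calcium. Evaluation: integrated calcium ratio converted to B score.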
MrgX1 agonist – human MrgX1 receptor agonism, primary screen | Q96LB2 | MrgX1-HEK293 cells, Fluo-4 calcium fluorescence, agonist mode; stronger effect = higher value | B-score at 10 µM | actives 0.44% (n = 310,000);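 active means calcium response B-score plate-corrected fluorescence ratio at least 3 library SD, with starting fluorescence B-score inside 5 SD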
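Assay system: MrgX1-expressing HEK293 cells / Amount: fifteen thousand cells per well / Doses: test compound in the initial addition of three / Timing: cells plated overnight, dye loaded 0.5 h 37 °C, 0.5 h room temperature / Technique: kinetic calcium dye fluorescence, Fluo-4 NW / Control set: positive and negative controls per plate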
MrgX1 PAM – human MrgX1 positive allosteric modulation, primary screen; MrgX1-HEK293, Fluo-4 calcium flux, FDSS; stronger effect = higher value; AID 588675; Q96LB2; B-score at 10 µM; actives 0.63% (n = 310,000);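 active means plate-corrected calcium response at least 3 library SD above typical, normal starting fluorescence, not activating the receptor alone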;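 further: compound read alongside a low EC10 to EC30 dose of BAM8-22 agonist; peak minus trough fluorescence over baseline measured at the second addition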
RGS4 inh valid – validation of RGS4 inhibitors. shares compounds with RGS4 inh. HEK293 M3R/RGS4, carbachol calcium Fluo-4 fluorescence; carbachol added at its EC20; 0 = buffer wells, 100 = carbachol control. calcium response, % at 10 µM. actives 65% (n = 1,700);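 active means duplicate-averaged calcium response above the buffer-only control mean plus 5 SD of those controls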;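 further: integrated fluorescence ratio F max minus min over baseline F0; higher response in RGS4-induced cells means RGS4 inhibition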
RGS4 uninduced – counter-screen for RGS4 inhibitors: effect in non-induced cells; shares compounds with RGS4 inh; HEK293 M3R non-induced, carbachol calcium Fluo-4; submaximal (EC20) carbachol stimulus; buffer wells 0%, carbachol control wells 100%; activity (percent), % at 10 µM; actives 20% (n = 1,900); AID 493000; call rule not given here;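 further: RGS4 induction absent so cells express M3R without RGS4; higher means more calcium signal and flags a non-specific hit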
RGS4 inh ctr2 – second counter-screen for RGS4 inhibitors: non-induced cells without carbachol; HEK293 M3R/RGS4 non-induced, Fluo-4 calcium, no carbachol; normalised: buffer wells 0%, carbachol wells 100%; actives 22% (n = 1,900); shares compounds with RGS4 inh; calcium response (agonist-mode artifact), % at 10 µM;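 active means duplicate-averaged calcium rise in uninduced cells above buffer wells' mean plus 5 SD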
A number is an active result; n = inactive; x = no result given.

SMILES	MrgX1 antag	RGS4 inh	RGS4 act	MrgX1 agonist	MrgX1 PAM	RGS4 inh valid	RGS4 uninduced	RGS4 inh ctr2
CC(=O)NNC(=O)c1sc(=S)n2c1[nH]c(=O)c1sccc12	n	n	n	n	n	x	x	x
Cc1ccc(S(=O)(=O)/N=C(\Sc2ccccc2)c2ccccc2)cc1	n	22	n	n	n	22%	n	26%
Cc1cccn2c(=O)c(C=NCCO)c(Nc3ccc(Cl)cc3)nc12	n	7.5	n	n	n	12%	n	n
O=C(CS(=O)(=O)Cc1ccccc1)Nc1nc2c(s1)CCCC2	n	n	n	n	n	x	x	x
CCN1C(=O)CSC1=NC12CC3CC(CC(C3)C1)C2	n	n	n	n	n	x	x	x
COc1ccccc1/C=C/C(=O)N1CCc2cc(OC)c(OC)cc2C1C (stereo not drawn)	n	n	n	n	n	x	x	x
Cc1cccc(-n2c3nc(=O)[nH]c(=O)c-3cc3c(C)nn(-c4ccccc4)c32)c1C	n	7	n	n	n	n	n	n
Cc1ccc(-n2ncc3c(=O)[nH]c(SCC(=O)N4CCCc5ccccc54)nc32)cc1	n	n	n	n	n	x	n	n
O=C(O)c1ccccc1C(=O)Nc1ccc(S(=O)(=O)Nc2ccc(F)cc2)cc1	n	n	n	n	n	x	x	x
O=C1NN(c2ccccc2)C(=O)/C1=C\c1ccc2c(c1)OCO2	n	7.7	n	n	n	n	n	n
Nc1nc(Nc2ccccc2)sc1C(=O)c1ccccc1	n	13	n	n	n	23%	38%	n
O=C(N/N=C/c1ccc(-c2ccc([N+](=O)[O-])cc2)o1)[C@H]1C[C@@H]1c1ccccc1	n	n	n	n	n	n	n	39%
COC(=O)c1c(NC(=O)CN2C(=O)C(=O)N(CC(C)C)C2=O)sc(C)c1C	n	n	n	n	n	x	x	x
CSc1nc(N(CCO)CCO)c2sc3nc(-c4ccco4)c4c(c3c2n1)CCC4	x	n	n	x	x	n	n	n
N#CC1=C(SCC(=O)NC2CC2)NC(=O)C(C#N)C12CCCCC2 (stereo not drawn)	n	n	n	n	n	x	x	x
Nc1nn2cc(-c3ccccc3)nc2c2ccccc12	n	n	n	n	n	x	n	n
CC(C)(C)c1cc(N2CCOCC2)n2ncc(-c3ccc(Cl)cc3)c2n1	n	11.5	n	n	n	27.0%	47.0%	n
COc1ccc(/C=C/C(=O)c2sc(-c3ccccc3)nc2C)cc1	n	n	n	n	n	x	n	40%
Cc1ccc2c(c1)N(C(=O)CCC(=O)NC1CCCCCC1)CC(C)O2 (stereo not drawn)	n	n	n	n	n	x	x	x
Cc1cc(Cl)n2c(nc3ccccc32)c1C#N	x	11	n	x	x	31%	n	10%
Oc1ccc(/C=N/NC(=S)N2CCOCC2)cc1	n	n	n	n	n	x	x	x
NC(=O)c1cc2ccc(O)cc2oc1=Nc1ccccc1	x	n	n	x	x	n	n	n
CN(CCCNC(=O)Cn1c(=O)c2cccn2c2ccccc21)Cc1ccccc1	n	23	n	n	n	n	n	n
CSCCC(NS(=O)(=O)c1ccc(C)cc1)C(=O)NC1CCCCCC1 (stereo not drawn)	n	n	n	n	n	x	n	n
O=C(CCN1CCOCC1)c1ccc2c(c1)OCCO2	n	21	n	n	n	20%	n	18%
SMILES	MrgX1 antag	RGS4 inh	RGS4 act	MrgX1 agonist	MrgX1 PAM	RGS4 inh valid	RGS4 uninduced	RGS4 inh ctr2
CCCn1c(NCc2ccccn2)nc2ccccc21	n	n	n	n	n	x	x	x
O=S(=O)(c1ccccc1)N1N=C(c2ccc(O)cc2)CC1c1ccco1 (stereo not drawn)	n	n	n	n	n	x	x	x
CS(=O)(=O)NCCCCCCNS(C)(=O)=O	n	n	n	n	n	x	x	x
C1CCCN(CCCCN2CCCCCC2)CC1	n	n	n	n	n	x	x	x
COC(=O)c1nn(C23CC4CC(CC(C4)C2)C3)c2c1C(=O)N(c1ccc(F)cc1)C2=O	n	n	n	n	n	n	n	n
CCCC(=O)OCCNc1cc(Sc2nccn2C)c2nonc2c1[N+](=O)[O-]	n	13	n	n	n	59%	n	n
O=C1CCC(C(=O)Nc2cccc(Br)c2)N1 (stereo not drawn)	n	n	n	n	n	x	x	x
O=C(O)CSc1nc(-c2ccc(Cl)cc2)nc2c1oc1ccccc12	n	4.8	n	n	n	9.0%	n	7.0%
Cn1c(SCCC#N)nnc1-c1ccc(F)cc1	n	n	n	n	n	x	x	x
Cc1cc(C)c(S(=O)(=O)Nc2cccc(S(=O)(=O)NC3=NCCC3)c2)c(C)c1	n	4.8	n	n	n	n	n	n
COc1ccccc1N1CCN(S(=O)(=O)CCNC(=O)C2CC2)CC1	n	n	n	n	n	x	x	x
Cc1c(NC(=O)COC(=O)Cc2ccc(F)cc2)c(=O)n(-c2ccccc2)n1C	n	n	n	n	n	x	x	x
COc1ccc(Nc2nc(N)nc(CSC(=S)N3CCCCC3C)n2)cc1 (stereo not drawn)	n	n	n	n	n	x	x	x
CC(=O)Nc1ccc(Nc2cc(C(C)C)nc3c(-c4ccccc4)c(C)nn23)cc1	n	7.2	n	n	n	41%	60%	n
Cc1cc(NC(=O)Cn2nc(C(=O)O)c3ccccc3c2=O)c([N+](=O)[O-])cc1C	n	n	n	n	n	x	x	x
CC(C)(C(=O)Nc1nccs1)c1ccccc1	n	n	n	n	n	x	x	x
COc1ccc(OCC(=O)NNC(=O)c2cccs2)cc1	n	n	n	n	n	x	x	x
Cc1nnc(Sc2cc(NCCCO)c([N+](=O)[O-])c3nonc23)s1	x	10	n	x	x	21%	n	n
CCNc1nc(Oc2c(Cl)cccc2Cl)cc(C(F)(F)F)n1	n	n	n	n	n	x	x	x
CCOc1cc(/C=C\[N+](=O)[O-])ccc1OCC(=O)Nc1ccccc1C	n	42.7	n	n	n	54.0%	47.0%	n
CN1C(=O)c2ccc(N3CCCC3)cc2C1=O	n	n	n	n	n	x	x	x
Cc1ccc(C(C[N+](=O)[O-])c2c(C)[nH]n(-c3ccccc3)c2=O)cc1 (stereo not drawn)	n	6.7	n	36	n	7.0%	32%	17%
COc1ccc(C(=O)Nc2ccnn2C2CCN(Cc3cnn(C)c3)CC2)cc1	n	n	n	n	n	x	x	x
